From ChEMBL document CHEMBL2385079, “Design, synthesis and pharmacological characterization of analogs of 2-aminoethyl diphenylborinate (2-APB), a known store-operated calcium channel blocker, for inhibition of TRPV6-mediated calcium transport” (Bioorg Med Chem, 2013)
pIC50: −log10 of the molar value. Activity calls are given as the source filed them. The calls are words filed in the database; no cut-off is given here.

Tests used:
[1] = target: T1, ORAI 1/2/3 (Homo sapiens, UniProt Q96D31+Q96SN7+Q9BRQ5); assay: Inhibition of ORAl1/2/3 in HEK293 cells assessed as inhibition of Ca2+ influx after 10 mins by FLIPR assay in presence of thapsigargin; format: cell-based
Method in brief: (§1)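 Untransfected HEK293 cells plated at 40,000 cells/well, used after 36 h and loaded 1 h at 37 °C with Calcium-5 dye in nominally Ca2+-free modified Krebs buffer (117 mM NaCl, 4.8 mM KCl, 1 mM MgCl2, 10 mM HEPES). After a 50 s baseline, compound is added together with 1 µM thapsigargin for 10 min. Ca2+ or Cd2+ is then added, and the rate of fluorescence rise is read by FLIPR Tetra (ex 470–495, em 515–575 nm). IC50 is the mean of six experiments.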

[2] = target: T2, Transient receptor potential cation channel subfamily V member 6 (Homo sapiens, UniProt Q9H1D0); assay: Inhibition of human TRPV6 transfected in HEK293 cells assessed as inhibition of Cd2+ influx after 5 mins by FLIPR assay; format: cell-based
T2 sequence (Q9H1D0 whole entry): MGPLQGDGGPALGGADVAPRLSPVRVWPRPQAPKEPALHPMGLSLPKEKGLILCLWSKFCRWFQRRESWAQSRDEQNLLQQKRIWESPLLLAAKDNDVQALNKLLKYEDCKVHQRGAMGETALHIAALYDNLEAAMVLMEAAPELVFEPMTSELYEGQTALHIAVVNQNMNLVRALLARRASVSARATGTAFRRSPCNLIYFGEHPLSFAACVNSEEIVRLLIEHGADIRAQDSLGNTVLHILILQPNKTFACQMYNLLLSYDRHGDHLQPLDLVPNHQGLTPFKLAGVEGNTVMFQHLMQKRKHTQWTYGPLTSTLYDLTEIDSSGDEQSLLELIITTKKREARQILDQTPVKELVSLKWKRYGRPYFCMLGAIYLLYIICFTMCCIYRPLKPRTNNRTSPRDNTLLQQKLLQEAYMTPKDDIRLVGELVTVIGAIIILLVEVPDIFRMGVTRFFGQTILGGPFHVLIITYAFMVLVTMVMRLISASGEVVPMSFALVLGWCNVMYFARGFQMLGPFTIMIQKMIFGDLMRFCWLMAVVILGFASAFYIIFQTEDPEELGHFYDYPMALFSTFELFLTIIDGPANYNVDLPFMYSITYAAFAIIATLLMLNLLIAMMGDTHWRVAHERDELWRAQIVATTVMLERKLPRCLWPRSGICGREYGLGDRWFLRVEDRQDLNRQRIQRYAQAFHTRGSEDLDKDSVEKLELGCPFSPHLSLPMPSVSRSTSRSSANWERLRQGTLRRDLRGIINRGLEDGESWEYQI
Method in brief: (§2)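 HEK293 clone stably expressing RFP-tagged hTRPV6, made by Lipofectamine transfection, G418 selection and picking of red-fluorescent single-cell colonies. Cells plated at 40,000/well and used after 36 h, then loaded 1 h at 37 °C with Calcium-5 in nominally Ca2+-free Krebs buffer. After a 50 s baseline, compound is given for 5 min. Then 2 mM CaCl2 or 50 µM CdCl2 is added, and the initial rate of fluorescence increase is read by FLIPR Tetra. IC50 is the average of six independent experiments.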

[3] = target: T2, Transient receptor potential cation channel subfamily V member 6; assay: Inhibition of human TRPV6 transfected in HEK293 cells assessed as inhibition of Ca2+ influx after 5 mins by FLIPR assay; format: cell-based; method in brief: as §2
[4] = target: T1, ORAI 1/2/3; assay: Inhibition of ORAl1/2/3 in HEK293 cells assessed as inhibition of Cd2+ influx after 10 mins by FLIPR assay in presence of thapsigargin; format: cell-based; method in brief: as §1
[5] = Stability of the compound in CHCl3 by NMR analysis; format: physicochemical
[6] = system: HEK293; assay: Selectivity ratio of IC50 for ORAl1/2/3 in HEK293 cells to IC50 for human TRPV6 transfected in HEK293 cells; format: cell-based
[7] = target: T1, ORAI 1/2/3; assay: Inhibition of ORAl1/2/3 in HEK293 cells assessed as inhibition of Cd2+ influx up to 500 uM after 10 mins by FLIPR assay in presence of thapsigargin; format: cell-based; method in brief: as §1
[8] = target: T1, ORAI 1/2/3; assay: Inhibition of ORAl1/2/3 in HEK293 cells assessed as inhibition of Ca2+ influx up to 500 uM after 10 mins by FLIPR assay in presence of thapsigargin; format: cell-based; method in brief: as §1
[9] = target: T3, Transient receptor potential cation channel subfamily V member 6 (Homo sapiens) (UniProt Q9H1D0); assay: Inhibition of human TRPV6 transfected in HEK293 cells assessed as inhibition of Cd2+ influx up to 500 uM after 5 mins by FLIPR assay; format: cell-based; method in brief: as §2
T3 sequence (whole entry): T2 sequence (Q9H1D0 whole entry)

[10] = target: T3, Transient receptor potential cation channel subfamily V member 6 (Homo sapiens); assay: Inhibition of human TRPV6 transfected in HEK293 cells assessed as inhibition of Ca2+ influx up to 500 uM after 5 mins by FLIPR assay; format: cell-based; method in brief: as §2
[11] = target: T2, Transient receptor potential cation channel subfamily V member 6; assay: Inhibition of human TRPV6 transfected in HEK293 cells; format: cell-based; method in brief: as §2
[12] = target: T3, Transient receptor potential cation channel subfamily V member 6 (Homo sapiens); assay: Ratio of 2-APB IC50 to compound IC50 for human TRPV6

SMILES	IC50 [1] [µM]	pIC50 [2]	pIC50 [3]	IC50 [4] [µM]	other results
OB1c2ccccc2CCc2ccccc21	33.3	< 3.30	< 3.30	36.4	–
O=C1C[NH2+][B-](c2ccccc2)(c2ccccc2)O1	38.6	4.51	4.89	11	Stability [5]: Stable
Brc1ccc([B-]2(c3ccccc3)[NH2+]CCO2)cc1 (stereo unspecified)	3.4	5.01	4.88	4.9	–
Cc1ccc([B-]2(c3ccccc3)[NH2+]CCO2)s1 (stereo unspecified)	30.9	5.00	4.91	25.2	Ratio IC50 [6]: 2.5
c1ccc([B-]2(c3ccccc3)OC[C@@H]3CCC[NH+]32)cc1 (stereo partly specified)	8.9	4.55	4.73	10.2	–
c1ccc([B-]2(c3ccccc3)Oc3cccc4ccc[n+]2c34)cc1	–	–	–	–	inhibition [7]: inactive; inhibition [8]: inactive; inhibition [9]: inactive; inhibition [10]: inactive
CCCCc1ccc([B-]2(c3ccccc3)[NH2+]CCO2)cc1 (stereo unspecified)	3.5	4.92	4.84	2.4	–
FC(F)(F)c1ccc([B-]2(c3ccc(C(F)(F)F)cc3)[NH2+]CCO2)cc1	2.1	4.86	4.79	3.2	–
c1ccc(-c2ccc([B-]3(c4ccccc4)[NH2+]CCO3)cc2)cc1 (stereo unspecified)	13.4	4.29	4.14	7.7	–
Cc1ccc(B(O)c2ccc(C)cc2)cc1	23	4.54	4.73	25.9	–
c1ccc([B-]2(c3ccccc3)[NH2+]CCCO2)cc1	7.9	4.55	4.79	8.2	–
C[N+]1(C)CCO[B-]1(c1ccccc1)c1ccccc1	8.9	4.70	4.20	5.1	–
c1ccc([B-]2(c3ccccc3)[NH2+]CCO2)cc1	22.9	4.61	4.68	11.9	pIC50 [11]: 4.66
c1ccc([B-]2(c3ccccc3)OCC[N+]23CCNCC3)cc1	6	4.61	4.82	2.2	–
c1ccc(OB(Oc2ccccc2)Oc2ccccc2)cc1	–	–	–	–	inhibition [7]: inactive; inhibition [8]: inactive; inhibition [9]: inactive; inhibition [10]: inactive
c1ccc([B-]2(c3ccccc3)[NH2+]CCS2)cc1	51.8	4.03	3.90	44.6	–
COc1ccccc1[B-]1(c2ccccc2OC)[NH2+]CCO1	11.6	3.38	< 3.30	10.5	–
c1ccc([B-]2(c3cccnc3)[NH2+]CCO2)cc1 (stereo unspecified)	–	–	–	–	inhibition [7]: inactive; inhibition [8]: inactive; inhibition [9]: inactive; inhibition [10]: inactive
c1ccc([B-]2(c3ccccc3)OCc3cccc[n+]32)cc1	10.7	4.38	4.46	10.2	–
O=C1O[B-](c2ccccc2)(c2ccccc2)[NH2+][C@H]1CO	40.5	4.69	4.44	9.8	Stability [5]: Stable
OB(c1ccccc1)c1ccc(C(F)(F)F)cc1	–	4.90	4.95	–	–

SMILES	IC50 [1] [µM]	pIC50 [2]	pIC50 [3]	IC50 [4] [µM]	other results
CB(O)O [METHANE BORONIC ACID]	> 500	–	–	> 500	inhibition [9]: inactive; inhibition [10]: inactive
OB(c1ccccc1)c1ccc(Cl)cc1	21.8	4.92	5.01	6.4	–
Cc1ccc([B-]2(c3ccccc3)[NH2+]CCO2)cc1 (stereo unspecified)	8.6	4.89	4.72	2.7	–
CN(C)CCOC(c1ccccc1)c1ccccc1 [DIPHENHYDRAMINE]	> 500	–	–	> 500	inhibition [9]: inactive; inhibition [10]: inactive
OB(c1ccccc1)c1ccccc1 [DIPHENYL BORINIC ACID]	9.8	4.50	4.72	8.7	–
Fc1ccc([B-]2(c3ccccc3)[NH2+]CCO2)cc1 (stereo unspecified)	9.3	4.47	4.73	9.8	–
c1ccc([B-]2(c3ccccc3)OC[C@H]3CCC[NH+]32)cc1 (stereo partly specified)	8	4.51	4.73	10.1	–
NCCOC(c1ccccc1)c1ccccc1	106	< 3.30	3.80	184.2	–
OB(c1ccc(C(F)(F)F)cc1)c1ccc(C(F)(F)F)cc1	7.6	4.95	4.97	9.5	–
Ic1ccc([B-]2(c3ccccc3)[NH2+]CCO2)cc1 (stereo unspecified)	2.8	5.28	5.27	7.2	Ratio IC50 [12]: 4
Cc1ccc([B-]2(c3ccc(C)cc3)[NH2+]CCO2)cc1	1.6	4.77	4.84	7.4	–
OC(c1ccccc1)c1ccccc1 [DIPHENYLMETHANOL]	> 500	–	–	> 500	inhibition [9]: inactive; inhibition [10]: inactive
OB(c1ccc(F)cc1)c1ccc(F)cc1	26.6	4.21	4.43	17.1	–
OB(O)O	–	–	–	–	inhibition [7]: inactive; inhibition [8]: inactive; inhibition [9]: inactive; inhibition [10]: inactive
Fc1ccc([B-]2(c3ccc(F)cc3)[NH2+]CCO2)cc1	9	4.85	4.77	5.9	–
c1ccc(B(OB(c2ccccc2)c2ccccc2)c2ccccc2)cc1	11.4	4.75	4.72	13.4	–
COc1ccccc1B(O)c1ccccc1OC	13.2	< 3.30	< 3.30	11.8	–
OB(O)c1ccccc1	–	–	–	–	inhibition [7]: inactive; inhibition [8]: inactive; inhibition [9]: inactive; inhibition [10]: inactive
O=C1O[B-](c2ccccc2)(c2ccccc2)[NH2+][C@H]1Cc1c[nH]c2ccccc12	6.9	–	–	14.7	inhibition [9]: inactive; inhibition [10]: inactive
COc1ccc([B-]2(c3ccc(OC)cc3)[NH2+]CCO2)cc1	12.4	4.05	< 4.00	25.8	–
Cc1ccccc1[B-]1(c2ccccc2)[NH2+]CCO1 (stereo unspecified)	10	4.17	4.51	9.9	–
